Assay outcomes (PubChem)
Shown are actives, neighbours in structure and some others; about 4.3% of the full set was active somewhere.
OX1R antag-1 – blocks the human orexin 1 receptor; 330,000 tested, 0.43% active; inhibition, % at 5 µM; O43613; CHO/OX1R cells, Fluo-8 calcium fluorescence, orexin A;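 active = inhibition above its plate's threshold, mean inhibition of all tested compounds on the plate plus 3 SD, cut at about 37% in these data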;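 also: 0% = orexin A challenge wells and 100% = SB-334867-A antagonist wells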
Target sequence (O43613 whole entry, looked up): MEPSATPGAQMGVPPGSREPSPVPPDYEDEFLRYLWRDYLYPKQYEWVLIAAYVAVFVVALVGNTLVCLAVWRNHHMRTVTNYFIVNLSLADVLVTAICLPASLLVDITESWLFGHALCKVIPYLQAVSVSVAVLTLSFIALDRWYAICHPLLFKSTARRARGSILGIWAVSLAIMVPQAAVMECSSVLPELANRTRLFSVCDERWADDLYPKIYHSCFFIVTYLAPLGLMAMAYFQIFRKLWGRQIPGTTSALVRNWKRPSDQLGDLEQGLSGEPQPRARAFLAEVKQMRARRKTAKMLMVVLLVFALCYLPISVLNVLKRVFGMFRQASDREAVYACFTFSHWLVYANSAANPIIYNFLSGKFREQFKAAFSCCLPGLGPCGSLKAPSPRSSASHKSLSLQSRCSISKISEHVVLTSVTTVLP
OX1R antag-2 – blocks the human orexin 1 receptor | 330,000 tested, 1.8% active | AID 485270 | O43613 | OX1R-expressing cells, FRET antagonist read-out | inhibition, % at 6.6 µM; in the data active = inhibition mostly above about 38%, no sharp cut-off; inactive = mostly below about 40%;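 also: 0% = agonist challenge alone and 100% = reference antagonist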
TAAR1 antag – antagonists of human TAAR1 | CHO RD-HGA16 TAAR1, Fluo-8 calcium fluorescence, antagonist | 360,000 tested, 1.5% active | Q96RJ0 | inhibition, % at 3 µM;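 active = inhibition above a per-plate cutoff, the mean inhibition of test compounds on that plate plus 3 SD, cut at about 49% in these data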;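 also: 0% = DMSO plus EC80 beta-PEA response and 100% = DMSO alone without agonist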
Target sequence (Q96RJ0 whole entry, looked up): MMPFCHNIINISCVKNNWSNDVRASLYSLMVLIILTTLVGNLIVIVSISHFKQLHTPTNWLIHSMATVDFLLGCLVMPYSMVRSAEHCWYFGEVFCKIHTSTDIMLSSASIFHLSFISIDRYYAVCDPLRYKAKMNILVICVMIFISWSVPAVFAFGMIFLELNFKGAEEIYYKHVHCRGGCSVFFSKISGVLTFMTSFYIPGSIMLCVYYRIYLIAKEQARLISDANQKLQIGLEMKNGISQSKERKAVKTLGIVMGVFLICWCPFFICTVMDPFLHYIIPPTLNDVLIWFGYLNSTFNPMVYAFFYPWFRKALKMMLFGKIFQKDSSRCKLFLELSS
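Test system: hTAAR1-expressing CHO RD-HGA16 cells, Gα16-coupled; Probe or stimulus: EC80 β-phenethylamine stimulus; Compound dosing: single nominal final test compound concentration of 3 µM; Timing: 140 s kinetic read after compound, 140 s after agonist; Signal: Fluo-8 calcium-sensitive fluorescence; Measure: % inhibition of agonist calcium response; Controls: DMSO and EC80 PEA controls.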
TAAR1 agonist – agonists of human TAAR1; activation, % at 3 µM; Q96RJ0; CHO RD-HGA16 TAAR1, Fluo-8 calcium fluorescence; vehicle wells 0%, saturating PEA agonist 100%; AID 624467; 360,000 tested, 0.99% active;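 active = activation above the mean activation of all test compounds in the run plus 3 SD, cut at about 38% in these data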
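Test system: RD-HGA16 (CHO) cells co-expressing Gα16 and hTAAR1 / Benchmarks: DMSO vehicle as 0%, PEA at EC100 as 100% / Repeats: no replicates (n 1) / Measure: % activation from peak over basal fluorescence ratio, DMSO-to-PEA scaled / Timing: 17-24 h plating, Fluo-8 75 min 37 °C, 30 min RT / Technique: kinetic Fluo-8 calcium fluorescence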
CHO parental Ca – counter-screen for OX1R antagonists: effect in parental CHO cells | AID 463079 | parental CHO-K1, ATP-induced calcium, Fluo-8 fluorescence | 330,000 tested, 0.63% active | inhibition, % at 5.6 µM;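 active = inhibition above that plate's mean sample inhibition plus 3 SD, cut at about 26% in these data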;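 also: 0% = ATP-challenged DMSO wells and 100% = DMSO wells without ATP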
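Measured by: calcium-sensitive Fluo-8 fluorescence / Test system: CHO parental line / Controls: ATP-challenged DMSO wells low, unchallenged DMSO wells high / Measure: % inhibition / Compound: single nominal dose of 5.6 µM per compound / Replicates: single well per compound, no replicates / Reagent: ATP as calcium-mobilizing challenge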
GalR3 antag – antagonists of human GalR3. O60755. HEK293 GalR3-CNG cAMP membrane potential fluorescence; galR3 body fused to GalR1 C-terminus. inhibition, % at 3 µM. 360,000 tested, 0.44% active. AID 651719;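 active = inhibition above the screen-wide average plus 3 SD, cut at about 13% in these data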;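 also: forskolin and galanin both at EC90 stimulate the cells; cAMP rise reported by CNG channel membrane potential dye signal; 0% = forskolin plus galanin with DMSO and 100% = forskolin alone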
Starred values were filed as active, the others as inactive.

What do the screens show for `COc1ccc(CCN(C)C(=O)c2cc(-c3ccccc3)nc3ccccc23)cc1OC`?
TAAR1 antag: 13.4; TAAR1 agonist: 3.4; GalR3 antag: -2.4

Results for Cn1c(/C(C#N)=C(\O)CN2CCN(Cc3ccccc3)CC2)nc2ccccc21 ?
OX1R antag-1: -6.6; OX1R antag-2: 6.6; TAAR1 antag: -21.6; TAAR1 agonist: 1.6; CHO parental Ca: -2.2; GalR3 antag: -3.9

How did O=C(c1ccc([N+](=O)[O-])o1)N1CCCCCC1 do in these assays?
OX1R antag-1: -14.4; OX1R antag-2: 27.8*; TAAR1 antag: -15.3; TAAR1 agonist: 4.1; CHO parental Ca: 1.1; GalR3 antag: -0.7

How did COc1c(C)cc(C(=O)C2CCCN(C(=O)c3ccoc3)C2)cc1C (stereo not drawn) do in these assays?
OX1R antag-1: -13.3; OX1R antag-2: 50.8*; TAAR1 antag: -38.0; TAAR1 agonist: 3.2; CHO parental Ca: -14.6; GalR3 antag: -2.7

Results for Cc1cc(C(=O)CN2c3cccc4cccc(c34)S2(=O)=O)c(C)n1C ?
OX1R antag-1: -11.5; OX1R antag-2: 1.8; TAAR1 antag: -18.0; TAAR1 agonist: 2.6; CHO parental Ca: -6.2; GalR3 antag: -5.5

How did C[C@@H]1C=CCCO[C@]12C(=O)N(Cc1ccccc1C(F)(F)F)c1cccc(Br)c12 do in these assays?
TAAR1 antag: -32.6; TAAR1 agonist: -1.7; GalR3 antag: 9.6

How did O=C1NC(=Nc2ccc3ccccc3c2)S/C1=C/c1ccco1 do in these assays?
OX1R antag-1: 5.4; OX1R antag-2: 42.4*; TAAR1 antag: -8.4; TAAR1 agonist: 0.2; CHO parental Ca: -13.5; GalR3 antag: -5.4

Results for CCCOc1ccc(CCc2n[nH]c(=S)n2Cc2ccccc2)cc1 ?
OX1R antag-1: 7.1; OX1R antag-2: 11.0; TAAR1 antag: 51.4*; TAAR1 agonist: -0.1; CHO parental Ca: -4.3; GalR3 antag: -3.0

How did CCOC(=O)CNC(=O)c1cnc(Nc2ccccc2OC)c2ccccc12 do in these assays?
OX1R antag-1: -37.3; OX1R antag-2: 8.0; TAAR1 antag: -7.9; TAAR1 agonist: -0.9; CHO parental Ca: -15.0; GalR3 antag: -0.3

How did O=C(NCc1cccs1)c1ccc2sc(C3=C[C@@H](O)[C@@H](O)[C@@H](CO)O3)nc2c1 do in these assays?
TAAR1 antag: -17.3; TAAR1 agonist: 0.9; GalR3 antag: -1.9

What do the screens show for `Cc1ccc(NC(=O)CC2CCCC2)c(Br)c1`?
OX1R antag-1: -17.3; OX1R antag-2: 4.2; TAAR1 antag: -17.7; TAAR1 agonist: 4.7; CHO parental Ca: -8.9; GalR3 antag: -8.7

How did O=C(Nc1ccc2ccccc2n1)c1ccccc1Cl do in these assays?
OX1R antag-1: -19.4; OX1R antag-2: 21.9; TAAR1 antag: -8.3; TAAR1 agonist: 4.8; CHO parental Ca: -11.0; GalR3 antag: -9.7

What do the screens show for `CCOc1ccc(NC(=S)Nc2ccc3nsnc3c2)cc1`?
OX1R antag-1: -12.1; OX1R antag-2: 113.3*; TAAR1 antag: 9.7; TAAR1 agonist: 9.9; CHO parental Ca: -12.2; GalR3 antag: 2.4

What do the screens show for `CCc1ccc(S(=O)(=O)/N=C2\C=CC(=O)c3ccccc32)cc1`?
OX1R antag-1: -14.8; OX1R antag-2: 17.6; CHO parental Ca: -7.7

Results for O=C(O)CC/C(=C\c1cccc(NC(=O)c2ccccc2Cl)c1)c1nc2ccccc2s1 ?
OX1R antag-1: -11.5; OX1R antag-2: 34.6; TAAR1 antag: 49.9*; TAAR1 agonist: 12.1; CHO parental Ca: -13.9; GalR3 antag: -6.2

What do the screens show for `CC1CCC/C(=N\NC(=S)NCc2ccccc2)C1` (stereo not drawn)?
OX1R antag-1: -18.3; OX1R antag-2: 14.6; TAAR1 antag: -8.8; TAAR1 agonist: 8.1; CHO parental Ca: -9.6; GalR3 antag: -4.9

How did CCOC(=O)C1CCCN(C(=O)CCCn2nnnc2CN2CCOCC2)C1 (stereo not drawn) do in these assays?
TAAR1 antag: 22.0; TAAR1 agonist: 39.6*; GalR3 antag: -0.5

What do the screens show for `COc1ccccc1CCn1cnc(Cc2cccc(F)c2)c1C(C)C`?
TAAR1 antag: 41.9; TAAR1 agonist: 37.0; GalR3 antag: -8.9

Results for O=C(Cc1ccc(Br)cc1)Nc1ccc(S(=O)(=O)N2CCCC2)cc1 ?
OX1R antag-1: -0.9; OX1R antag-2: 2.8; TAAR1 antag: 5.6; TAAR1 agonist: 38.4*; CHO parental Ca: 1.2; GalR3 antag: -2.1

Results for CCC(C)NC(=O)COC(=O)c1cccnc1Nc1ccccc1F (stereo not drawn) ?
OX1R antag-1: -5.6; OX1R antag-2: 61.5*; TAAR1 antag: 8.6; TAAR1 agonist: -0.3; CHO parental Ca: -15.7; GalR3 antag: -0.3

What do the screens show for `Cc1noc(C)c1CC(=O)Nc1ccc2c(c1)OCO2`?
OX1R antag-1: -24.3; OX1R antag-2: 5.7; TAAR1 antag: -1.5; TAAR1 agonist: 2.9; CHO parental Ca: -10.3; GalR3 antag: -2.8

How did CCOC(=O)N1CCN(C(=O)C[C@H]2C[C@@]3(C(=O)OC)C(=C[C@H](C(C)(C)C)O[C@@H]3C)N(Cc3ccccc3)C2=O)CC1 do in these assays?
TAAR1 antag: -2.7; TAAR1 agonist: -0.6; GalR3 antag: -2.6

Results for COc1ccc2cc3cc(C(=O)NCC4CCCO4)oc3nc2c1 (stereo not drawn) ?
OX1R antag-1: -4.3; OX1R antag-2: 74.4*; TAAR1 antag: -16.3; TAAR1 agonist: 2.8; CHO parental Ca: -9.8; GalR3 antag: 0.1

What do the screens show for `NS(=O)(=O)OCC1CCCCC1`?
OX1R antag-1: -1.6; OX1R antag-2: 8.2; TAAR1 antag: -20.3; TAAR1 agonist: 4.4; CHO parental Ca: -5.0; GalR3 antag: 1.1

Results for COC(=O)c1ccc(/C=C(\C#N)c2nc3ccccc3s2)cc1 ?
OX1R antag-1: 56.4*; OX1R antag-2: 7.9; TAAR1 antag: 4.8; TAAR1 agonist: 4.6; CHO parental Ca: 49.1*; GalR3 antag: -3.9

How did CCOC(=O)c1ccc(NC(=O)C2CC(O)CN2S(=O)(=O)c2ccc(C)cc2)cc1 (stereo not drawn) do in these assays?
OX1R antag-1: -13.4; OX1R antag-2: 4.3; TAAR1 antag: -9.8; TAAR1 agonist: 13.8; CHO parental Ca: -4.8; GalR3 antag: -2.5
